Screens deposited in PubChem by several laboratories.
Runt-CBFb FRET – inhibitors of RUNX1 Runt–CBFb binding, primary screen, biochemical, FRET, Cerulean-Runt, Venus-CBFb, uHTS; inhibition, % at 20 µM; Runt-related transcription factor 1 (Homo sapiens) + Core-binding factor subunit beta …; Cerulean-Runt/Venus-CBFb FRET ratio 530/480, 1 h; hit rate 0.46% among 220,000;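 active = inhibition over about 50% at 20 µM in the single-dose screen, limit read from the data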;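 also: 0% = DMSO wells and 100% = excess unlabeled CBFb competitor control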
Target sequence (Q01196 whole entry, looked up): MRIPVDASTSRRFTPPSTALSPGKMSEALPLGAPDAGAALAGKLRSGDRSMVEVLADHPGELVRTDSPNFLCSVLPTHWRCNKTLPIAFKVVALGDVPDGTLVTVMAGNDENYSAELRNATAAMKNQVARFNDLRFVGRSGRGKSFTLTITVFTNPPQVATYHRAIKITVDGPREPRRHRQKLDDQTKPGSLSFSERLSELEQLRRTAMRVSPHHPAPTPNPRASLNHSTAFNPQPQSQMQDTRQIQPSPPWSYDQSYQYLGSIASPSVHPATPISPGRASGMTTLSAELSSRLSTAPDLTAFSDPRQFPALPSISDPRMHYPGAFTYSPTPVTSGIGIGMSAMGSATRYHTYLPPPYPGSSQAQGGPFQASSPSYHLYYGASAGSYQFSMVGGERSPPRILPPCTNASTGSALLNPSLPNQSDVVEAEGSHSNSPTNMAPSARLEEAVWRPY
Target sequence (Q13951 whole entry, looked up): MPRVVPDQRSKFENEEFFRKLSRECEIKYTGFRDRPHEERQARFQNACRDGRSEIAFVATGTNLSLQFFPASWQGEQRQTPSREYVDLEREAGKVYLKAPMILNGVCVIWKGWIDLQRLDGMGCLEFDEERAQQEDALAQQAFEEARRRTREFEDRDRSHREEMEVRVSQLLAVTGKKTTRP
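test system = Cerulean-tagged RUNX1 Runt domain (FRET donor) fusion protein | reagent = Venus-CBFb binding partner, 100 nM | incubation = protein complex preformed 1 h, compound exposure 1 h, room temperature, dark | detection = FRET fluorescence | read-out basis = loss of energy transfer signal | controls = 5 µM unlabeled CBFb as full-inhibition high control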
IMP-1 inh – IMP-1 metallo-beta-lactamase inhibitors, primary screen, biochemical, epi-absorbance readout, Pseudomonas aeruginosa enzyme; metallo-beta-lactamase IMP-1 (Pseudomonas aeruginosa); purified IMP-1, nitrocefin hydrolysis, epi-absorbance fluorescence; inhibition, % at 5.6 µM; hit rate 0.45% among 290,000; AID 1556, 2009;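 active = inhibition above the mean plus 3 SD of all compounds in the same screening run, cut at about 4.5% in these data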;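 also: 0% = IMP-1 with DMSO and 100% = DMSO wells lacking enzyme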
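System: purified IMP-1 / Input: IMP-1 dispensed at 0.2 nM / Medium: 50 mM HEPES pH 7.1, 50 µM ZnSO4, 0.05% Brij 35 / Timing: 15 min enzyme–compound preincubation, then 25 min nitrocefin reaction, 25 °C / Technique: plate fluorescence quenching by hydrolysis product, ex 480/em 530 nm / Repeats: singlicate testing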
VIM-2 inh – VIM-2 metallo-beta-lactamase inhibitors, primary screen, biochemical, epi-absorbance readout, Pseudomonas aeruginosa enzyme | inhibition, % at 5.6 µM | purified VIM-2, nitrocefin hydrolysis, epi-absorbance fluorescence | AID 1527, 2009 | hit rate 0.89% among 290,000;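 active = inhibition above the mean of all tested compounds plus 3 SD, cutoff set per screening run, cut at about 7.5% in these data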;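 also: red hydrolysis product quenches plate fluorescence so inhibitors raise well fluorescence; 0% = enzyme with DMSO and 100% = DMSO without enzyme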
RanGTP-Impb inh – inhibitors of RanGTP-importin-beta interaction, primary screen, biochemical, FRET, CFP-Ran, YFP-importin-beta, homogeneous | Ran GTPase (GTP-bound) - importin-beta complex | cell-free CFP-Ran/YFP-importin-beta FRET ratio | inhibition, % (no concentration beside the values) | hit rate 1.1% among 300,000 | AID 2216, 2009;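 active = more than half of the replicate wells show a fall in the fluorescence ratio signal beyond about 16%, limit read from the data, passing the limit was not always enough; inconclusive = exactly half of the replicate wells pass the set limit; inactive = fewer than half of replicates pass the limit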;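 also: 0% = DMSO wells and 100% = Ran loaded with GDP instead of GTP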
Runt-SMMHC FRET – inhibitors of RUNX1 Runt–CBFb-SMMHC binding, primary screen, biochemical, FRET, Cerulean-Runt, Venus-CBFb-SMMHC, uHTS; Runt-related transcription factor 1 (Homo sapiens) + Core-binding factor subunit beta …; Cerulean-Runt/Venus-CBFb-SMMHC FRET ratio 530/480, 1 h; inhibition, % at 20 µM; hit rate 0.74% among 220,000; AID 1434, 2008;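 active = mean inhibition across duplicate retests at 20 µM reaching about 50%, limit read from the data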;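 also: 0% = DMSO wells and 100% = wells with excess untagged CBFb-SMMHC; inhibitors lower the FRET ratio by blocking Runt binding to CBFb-SMMHC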
* hit, by the source's call. An excerpt weighted towards active compounds, which were near 2.6% of everything screened.

`COc1cc(C(=O)OCC(=O)N(C)c2ccccc2)cc(OC)c1OC` gave IMP-1 inh -2.3, VIM-2 inh -1.7 and RanGTP-Impb inh 4.8.
O=C(CCn1cccn1)Nc1ccc2c(c1)OCCO2 was read as IMP-1 inh -3.3, VIM-2 inh -3.2 and RanGTP-Impb inh -1.6.
For CCOc1ccc(C(=O)N/N=C/c2cccc3cccnc23)cc1 the results were Runt-CBFb FRET -3.8, IMP-1 inh 1.7, VIM-2 inh -2.6, RanGTP-Impb inh 3.3 and Runt-SMMHC FRET -8.9.
Screening O=C(NC(Cc1ccccc1)C(=O)O)/C(=C/c1ccc(Br)cc1)NC(=O)c1ccc(Br)o1 (stereo not drawn) returned IMP-1 inh -3.7, VIM-2 inh -2.7 and RanGTP-Impb inh 23.9*.
For CCCCOc1ccc(C2OC34CCCCC3C(C#N)(C#N)C2(C#N)C(=N)O4)cc1 (stereo not drawn) the results were Runt-CBFb FRET 24.8, IMP-1 inh -0.6, VIM-2 inh -0.5, RanGTP-Impb inh -1.7 and Runt-SMMHC FRET 12.8.
`c1ccc(-c2nn3c(-c4ccco4)nnc3s2)nc1` gave Runt-CBFb FRET 11.8, IMP-1 inh -4.3, VIM-2 inh 9.7*, RanGTP-Impb inh 0.3 and Runt-SMMHC FRET 21.4.
CNC(=O)c1c(NC(=O)c2ccc(S(=O)(=O)N3CCCc4ccccc43)cc2)sc2c1CCN(C)C2 was read as Runt-CBFb FRET -261.7, IMP-1 inh 0.3, VIM-2 inh -1.3, RanGTP-Impb inh 28.2* and Runt-SMMHC FRET -48.1.
`CN1CCN(c2nnc(-c3ccc(Cl)cc3)c3ccccc23)CC1` gave IMP-1 inh -2.4, VIM-2 inh 10.1* and RanGTP-Impb inh -3.6.
For O=c1cc(N2CCCCCC2)[nH]c(=O)n1-c1ccc(Cl)cc1 the results were Runt-CBFb FRET -0.4, IMP-1 inh -3.4, VIM-2 inh -1.8, RanGTP-Impb inh 128.9* and Runt-SMMHC FRET -3.7.
`Fc1ccc(-c2cc(C(F)(F)F)nc(-n3cncn3)n2)cc1` gave Runt-CBFb FRET 0.0, IMP-1 inh -3.2, VIM-2 inh 9.7*, RanGTP-Impb inh -0.6 and Runt-SMMHC FRET -0.8.
CN1C(=O)c2cccc3c(N(C)C)ccc(c23)C1=O was read as IMP-1 inh 1.1, VIM-2 inh 9.8* and RanGTP-Impb inh -48.8.
Screening Cc1ccc2nc(N=C(N)N)nc(C)c2c1 returned Runt-CBFb FRET -2.7, IMP-1 inh -0.9, VIM-2 inh 10.9*, RanGTP-Impb inh 4.0 and Runt-SMMHC FRET 0.7.
Screening Fc1ccccc1-c1nnc2ccc3ccccc3n12 returned IMP-1 inh 4.8*, VIM-2 inh -1.6 and RanGTP-Impb inh 2.6.
`Cc1ccc2occ(/C=N/NC(=O)c3ccc(Cl)cc3)c(=O)c2c1` gave IMP-1 inh 0.0, VIM-2 inh -4.0 and RanGTP-Impb inh 0.2.
For Oc1cccc(-c2nc3ccccc3s2)c1 the results were Runt-CBFb FRET -1.5, IMP-1 inh -3.7, VIM-2 inh -2.2, RanGTP-Impb inh 1.3 and Runt-SMMHC FRET -0.5.
For O=C(OCCCN=C1NS(=O)(=O)c2ccccc21)c1ccc([N+](=O)[O-])cc1 the results were Runt-CBFb FRET 1.0, IMP-1 inh 1.3, VIM-2 inh 1.5, RanGTP-Impb inh 1.9 and Runt-SMMHC FRET -1.1.
For CC#CC(=O)N1CCCC(Cc2cccc(OC)c2)(C(=O)OCC)C1 (stereo not drawn) the results were IMP-1 inh 0.0, VIM-2 inh 0.0 and RanGTP-Impb inh 2.6.
Screening CN1CCN(c2ncnc3c2sc2nc(N4CCOCC4)c4c(c23)CCC4)CC1 returned IMP-1 inh -2.8 and VIM-2 inh 6.8.
Cc1ccc(N2C3=C(C(=O)CC(C)(C)C3)C(c3cn(C)nc3C)C3=C2CC(C)(C)CC3=O)cc1 was read as RanGTP-Impb inh 25.6*.
For CNC[C@@H](C)NC[C@@H](Cc1ccccc1)NCCc1ccccc1 the results were IMP-1 inh -0.4, VIM-2 inh 11.6* and RanGTP-Impb inh 3.5.
For C=CCn1c(O)c(N=NC(=O)OC(C)(C)C)c2ccccc21 the results were Runt-CBFb FRET 1.2, IMP-1 inh -5.2, VIM-2 inh 0.5, RanGTP-Impb inh -1.7 and Runt-SMMHC FRET -0.6.
`Clc1ccc(-c2ccc(C=Nc3ccc(N4CCOCC4)cc3)o2)c(Cl)c1` gave Runt-CBFb FRET -1.3, IMP-1 inh -8.5, VIM-2 inh -3.1, RanGTP-Impb inh -0.6 and Runt-SMMHC FRET -2.2.
Screening Cc1ccc(S(=O)(=O)N2CCN(c3ccnc4cc(Cl)ccc34)CC2)cc1C returned Runt-CBFb FRET -0.1, IMP-1 inh -1.7, VIM-2 inh -0.6, RanGTP-Impb inh 2.7 and Runt-SMMHC FRET 1.5.
For CC1CN(S(=O)(=O)c2cccc(C(=O)N(Cc3nnc(-c4ccccc4Cl)o3)C3CC3)c2)CC(C)O1 (stereo not drawn) the results were RanGTP-Impb inh 4.7.
`Cn1c(=O)[nH]c(=O)c2c1nc(SCc1ccccc1Cl)n2CC(N)=O` gave IMP-1 inh 0.2, VIM-2 inh -1.4 and RanGTP-Impb inh 0.7.
Screening O=C(Nc1cccc2c1C(=O)NC2=O)c1cccc(N2C(=O)CCC2=O)c1 returned Runt-CBFb FRET 0.4, IMP-1 inh 8.8*, VIM-2 inh 0.9, RanGTP-Impb inh 0.1 and Runt-SMMHC FRET -1.2.
Cc1c(Cl)c(-c2n[nH]c(=S)n2CC(C)C)nn1C was read as Runt-CBFb FRET 6.8, IMP-1 inh -2.6, VIM-2 inh 3.0, RanGTP-Impb inh 7.6 and Runt-SMMHC FRET 14.8.
Screening CC(=O)c1ccc(NC(=O)CSc2nnc(-c3ccncc3)o2)cc1 returned RanGTP-Impb inh 3.3.
Screening O=C1NC(=O)/C(=C\c2ccc(O)cc2O)S1 returned Runt-CBFb FRET -0.7, IMP-1 inh 6.0*, VIM-2 inh 2.4, RanGTP-Impb inh -3.5 and Runt-SMMHC FRET -41.2.
